Results of several laboratories.
Lines come from different studies, so protocols differ.
Target: MAP kinase-interacting serine/threonine-protein kinase 1 (MKNK1, Homo sapiens, UniProt Q9BUB5)

| effect on | mode | method | concentration | endpoint | value | SMILES |
| --- | --- | --- | --- | --- | --- | --- |
| enzyme activity | inhibitor | – | 0.2 µM | inhibition | 9.43% | C#Cc1cc(-c2cc(Nc3nc(N[C@@H](C)c4ccc(F)cn4)ncc3Cl)n[nH]2)ccc1C=O |
| cell-free assay | – | – | 1 µM | remaining signal | 100% | C#Cc1cnc(Nc2ccnc(CO)c2)nc1Nc1ccccc1S(C)(=O)=NC#N (centres unmarked) |
| cell-free assay | – | competition with immobilised ligand | 25 µM | remaining binding | 75% | N#Cc1ccc(NC(=O)Nc2ccccc2)cc1 |
| binding | – | competition with immobilised ligand | 0.5 µM | remaining binding | 100% | CCCCC(=O)Nc1ccc(-c2ccc3ncn(CCC)c(=O)c3c2)cn1 |
| enzyme activity | inhibitor | – | 1 µM | activity vs control | 106% | CC(C)S(=O)(=O)c1ccc2nccc(Nc3ccc4sc(C5CCCC5)nc4c3)c2c1 |
| enzyme activity | inhibitor | – | 1 µM | inhibition | 0% | CC#CC(=O)N1CCC[C@H]1c1nc(-c2ccc(C(=O)Nc3ccccn3)cc2)c2c(N)nccn12 |
| binding | – | competition with immobilised ligand | 1 µM | remaining binding | 85% | Cc1ccc(NC(=O)c2ccnc(C(F)(F)F)c2)cc1-c1cc(OCCO)nc(N2CCOCC2)c1 |
| binding | – | – | 1 µM | remaining binding | 107% | COc1ccc2oc(-c3ccc4nc(N)oc4c3)c/c(=N\c3ccccc3NC(=O)CCN)c2c1 |
| binding | – | – | 0.1 µM | remaining binding | 78% | C1=C/COCc2cc(ccc2OCCN2CCCC2)Nc2nccc(n2)-c2cccc(c2)COC/1 |
| enzyme activity | inhibitor | – | 1 µM | inhibition | 20% | CO[C@@H]1[C@H](N(C)C(=O)c2ccccc2)C[C@H]2O[C@]1(C)n1c3ccccc3c3c4c(c5c6ccccc6n2c5c31)C(=O)NC4 |
| binding | – | competition with immobilised ligand | 1 µM | remaining binding | 65% | CN1CCN(C(=O)c2ccc(NC(=O)Nc3ccc(N(C)c4ccnc(Nc5ccc(CS(C)(=O)=O)cc5)n4)cc3)cc2)CC1 |
